From ChEMBL document CHEMBL4732237, “Discovery of 4-alkoxy-2-aryl-6,7-dimethoxyquinolines as a new class of topoisomerase I inhibitors endowed with potent in vitro anticancer activity” (2021)

Test system: SK-MEL-5
Assay: Growth inhibition of human SK-MEL-5 cells at 10 uM incubated for 48 hrs by sulforhodamine B assay relative to control
Format: functional
Details: read-out: GI
Summary of the method: (§1)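 NCI one-dose screen. Cells grown in RPMI 1640 with 5% FBS and 2 mM L-glutamine, plated and incubated 24 h at 37 °C, 5% CO2. DMSO-dissolved drug added, then 48 h further incubation. Adherent cells fixed with cold TCA, suspension cells fixed after settling. Stained with 0.4% SRB, absorbance read at 515 nm. Reported as percent growth relative to no-drug control and time-zero cell number.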

SMILES | inhibition of growth at 10 µM
COc1cc2nc(-c3ccc(C(F)(F)F)cc3)cc(OCCN3CCC(O)CC3)c2cc1OC | 13%

Test system: UACC-62
Assay: Growth inhibition of human UACC-62 cells at 10 uM incubated for 48 hrs by sulforhodamine B assay relative to control
Format: functional
Details: read-out: GI
Summary of the method: (§2)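 NCI one-dose screen across a 59-line panel. Cells were grown in RPMI 1640 with 5% FBS and 2 mM L-glutamine, plated and pre-incubated 24 h, then exposed to drug for 48 h at 37 °C, 5% CO2. Adherent cells were fixed with cold TCA (10% final), stained with 0.4% SRB in 1% acetic acid and read at 515 nm. Result is percent growth relative to no-drug control and time-zero cell count.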

SMILES | inhibition of growth at 10 µM
COc1cc2nc(-c3ccc(C(F)(F)F)cc3)cc(OCCN3CCC(O)CC3)c2cc1OC | 13%

Test system: SK-MEL-2
Assay: Growth inhibition of human SK-MEL-2 cells at 10 uM incubated for 48 hrs by sulforhodamine B assay relative to control
Format: functional
Details: read-out: GI
Summary of the method: as §1

SMILES | inhibition of growth at 10 µM
COc1cc2nc(-c3ccc(C(F)(F)F)cc3)cc(OCCN3CCC(O)CC3)c2cc1OC | 13%

Test system: SN12C
Assay: Growth inhibition of human SN12C cells at 10 uM incubated for 48 hrs by sulforhodamine B assay relative to control
Format: functional
Details: read-out: GI
Summary of the method: as §1

SMILES | inhibition of growth at 10 µM
COc1cc2nc(-c3ccc(C(F)(F)F)cc3)cc(OCCN3CCC(O)CC3)c2cc1OC | 13%

Test system: KM12
Assay: Growth inhibition of human KM12 cells at 10 uM incubated for 48 hrs by sulforhodamine B assay relative to control
Format: functional
Details: read-out: GI
Summary of the method: (§3)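 NCI-60 single-dose screen. Cells were grown in RPMI 1640 with 5% FBS and 2 mM L-glutamine and plated 24 h before drug addition. Compound was added at one concentration in DMSO-derived medium and incubated for 48 h at 37 °C in 5% CO2. Read-out was SRB protein stain at 515 nm. Result is percent growth versus the no-drug control and the time-zero cell count; values below 0 indicate lethality.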

SMILES | inhibition of growth at 10 µM
COc1cc2nc(-c3ccc(C(F)(F)F)cc3)cc(OCCN3CCC(O)CC3)c2cc1OC | 13%

Test system: T47D
Assay: Growth inhibition of human T47D cells at 10 uM incubated for 48 hrs by sulforhodamine B assay relative to control
Format: functional
Details: read-out: GI
Summary of the method: as §2

SMILES | inhibition of growth at 10 µM
COc1cc2nc(-c3ccc(C(F)(F)F)cc3)cc(OCCN3CCC(O)CC3)c2cc1OC | 13%

Test system: UACC-257
Assay: Growth inhibition of human UACC-257 cells at 10 uM incubated for 48 hrs by sulforhodamine B assay relative to control
Format: functional
Details: read-out: GI
Summary of the method: as §2

SMILES | inhibition of growth at 10 µM
COc1cc2nc(-c3ccc(C(F)(F)F)cc3)cc(OCCN3CCC(O)CC3)c2cc1OC | 13%

Test system: HL-60(TB)
Assay: Growth inhibition of human HL-60(TB) cells at 10 uM incubated for 48 hrs by sulforhodamine B assay relative to control
Format: functional
Details: read-out: GI
Summary of the method: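 NCI-60 one-dose screen: same culture, 48 h drug exposure and SRB read-out. Reported as percent growth relative to no-drug control and to time-zero cell number; 0–100 means growth inhibition, below 0 means lethality.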

SMILES | inhibition of growth at 10 µM
COc1cc2nc(-c3ccc(C(F)(F)F)cc3)cc(OCCN3CCC(O)CC3)c2cc1OC | 13%

Test system: NCI-H460
Assay: Growth inhibition of human NCI-H460 cells at 10 uM incubated for 48 hrs by sulforhodamine B assay relative to control
Format: functional
Details: read-out: GI
Summary of the method: as §1

SMILES | inhibition of growth at 10 µM
COc1cc2nc(-c3ccc(C(F)(F)F)cc3)cc(OCCN3CCC(O)CC3)c2cc1OC | 13%

Test system: NCI-H23
Assay: Growth inhibition of human NCI-H23 cells at 10 uM incubated for 48 hrs by sulforhodamine B assay relative to control
Format: functional
Details: read-out: GI
Summary of the method: as §1

SMILES | inhibition of growth at 10 µM
COc1cc2nc(-c3ccc(C(F)(F)F)cc3)cc(OCCN3CCC(O)CC3)c2cc1OC | 13%

Test system: MDA-MB-435
Assay: Growth inhibition of human MDA-MB-435 cells at 10 uM incubated for 48 hrs by sulforhodamine B assay relative to control
Format: functional
Details: read-out: GI
Summary of the method: as §3

SMILES | inhibition of growth at 10 µM
COc1cc2nc(-c3ccc(C(F)(F)F)cc3)cc(OCCN3CCC(O)CC3)c2cc1OC | 13%

Test system: SF-539
Assay: Growth inhibition of human SF-539 cells at 10 uM incubated for 48 hrs by sulforhodamine B assay relative to control
Format: functional
Details: read-out: GI
Summary of the method: as §1

SMILES | inhibition of growth at 10 µM
COc1cc2nc(-c3ccc(C(F)(F)F)cc3)cc(OCCN3CCC(O)CC3)c2cc1OC | 13%

Test system: NCI-H522
Assay: Growth inhibition of human NCI-H522 cells at 10 uM incubated for 48 hrs by sulforhodamine B assay relative to control
Format: functional
Details: read-out: GI
Summary of the method: as §1

SMILES | inhibition of growth at 10 µM
COc1cc2nc(-c3ccc(C(F)(F)F)cc3)cc(OCCN3CCC(O)CC3)c2cc1OC | 13%

Test system: OVCAR-3
Assay: Growth inhibition of human OVCAR-3 cells at 10 uM incubated for 48 hrs by sulforhodamine B assay relative to control
Format: functional
Details: read-out: GI
Summary of the method: as §1

SMILES | inhibition of growth at 10 µM
COc1cc2nc(-c3ccc(C(F)(F)F)cc3)cc(OCCN3CCC(O)CC3)c2cc1OC | 13%

Test system: NCI-H322M
Assay: Growth inhibition of human NCI-H322M cells at 10 uM incubated for 48 hrs by sulforhodamine B assay relative to control
Format: functional
Details: read-out: GI
Summary of the method: as §1

SMILES | inhibition of growth at 10 µM
COc1cc2nc(-c3ccc(C(F)(F)F)cc3)cc(OCCN3CCC(O)CC3)c2cc1OC | 13%

Test system: LOX IMVI
Assay: Growth inhibition of human LOX IMVI cells at 10 uM incubated for 48 hrs by sulforhodamine B assay relative to control
Format: functional
Details: read-out: GI
Summary of the method: as §3

SMILES | inhibition of growth at 10 µM
COc1cc2nc(-c3ccc(C(F)(F)F)cc3)cc(OCCN3CCC(O)CC3)c2cc1OC | 13%

Test system: SNB-75
Assay: Growth inhibition of human SNB-75 cells at 10 uM incubated for 48 hrs by sulforhodamine B assay relative to control
Format: functional
Details: read-out: GI
Summary of the method: as §1

SMILES | inhibition of growth at 10 µM
COc1cc2nc(-c3ccc(C(F)(F)F)cc3)cc(OCCN3CCC(O)CC3)c2cc1OC | 13%

Test system: OVCAR-4
Assay: Growth inhibition of human OVCAR-4 cells at 10 uM incubated for 48 hrs by sulforhodamine B assay relative to control
Format: functional
Details: read-out: GI
Summary of the method: as §1

SMILES | inhibition of growth at 10 µM
COc1cc2nc(-c3ccc(C(F)(F)F)cc3)cc(OCCN3CCC(O)CC3)c2cc1OC | 13%
